Runt-SMMHC FRET: inhibitors of human RUNX1 Runt domain binding to CBFb-SMMHC; inhibition, % at 20 µM; AID 1434; Q01196+Q13951; hit rate 0.74% among 220,000; Cerulean-Runt/Venus-CBFb-SMMHC FRET ratio 530/480, 1 h;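 active = mean inhibition across duplicate retests at 20 µM reaching about 50%, limit read from the data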;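 note: 0% = DMSO wells and 100% = wells with excess untagged CBFb-SMMHC; inhibitors lower the FRET ratio by blocking Runt binding to CBFb-SMMHC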
Runt-CBFb FRET: Runt domain-CBFb interaction inhibition; Q01196+Q13951; Cerulean-Runt/Venus-CBFb FRET ratio 530/480, 1 h; inhibition, % at 20 µM; hit rate 0.46% among 220,000; AID 1496;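 active = inhibition over about 50% at 20 µM in the single-dose screen, limit read from the data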;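 note: 0% = DMSO wells and 100% = excess unlabeled CBFb competitor control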
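Doses: 20 µM compound in 1% DMSO | Material: Cerulean-labeled Runt domain protein | Amount: Each fluorescent fusion protein 100 nM | Schedule: Two 1 h room-temperature incubations shielded from light | Measured by: FRET fluorescence | Evaluation: Loss of energy transfer signal | Controls: Unlabeled CBFb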
RanGTP-Imp inh: disruptors of Ran-importin-beta complex formation – biochemical, FRET, CFP-Ran, YFP-importin-beta, homogeneous, primary screen; cell-free CFP-Ran/YFP-importin-beta FRET ratio; inhibition, % (no concentration beside the values); hit rate 1.1% among 300,000; AID 2216;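 active = more than half of the replicate wells show a fall in the fluorescence ratio signal beyond about 16%, limit read from the data, passing the limit was not always enough; inconclusive = exactly half of the replicate wells pass the set limit; inactive = fewer than half of replicates pass the limit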;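 note: 0% = DMSO wells and 100% = Ran loaded with GDP instead of GTP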
Hck-Nef inh: blocks Nef-activated human Hck kinase; P08631; Recombinant Hck-YEEI plus Nef, Z-Lyte FRET kinase assay; inhibition, % at 20 µM; hit rate 0.68% among 220,000;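 active = Hck-Nef kinase inhibition above about 50%, limit read from the data; inactive = inhibition below that limit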;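 note: 0% = DMSO with Hck plus Nef and 100% = Hck alone without Nef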
Target sequence (P08631 whole entry, looked up): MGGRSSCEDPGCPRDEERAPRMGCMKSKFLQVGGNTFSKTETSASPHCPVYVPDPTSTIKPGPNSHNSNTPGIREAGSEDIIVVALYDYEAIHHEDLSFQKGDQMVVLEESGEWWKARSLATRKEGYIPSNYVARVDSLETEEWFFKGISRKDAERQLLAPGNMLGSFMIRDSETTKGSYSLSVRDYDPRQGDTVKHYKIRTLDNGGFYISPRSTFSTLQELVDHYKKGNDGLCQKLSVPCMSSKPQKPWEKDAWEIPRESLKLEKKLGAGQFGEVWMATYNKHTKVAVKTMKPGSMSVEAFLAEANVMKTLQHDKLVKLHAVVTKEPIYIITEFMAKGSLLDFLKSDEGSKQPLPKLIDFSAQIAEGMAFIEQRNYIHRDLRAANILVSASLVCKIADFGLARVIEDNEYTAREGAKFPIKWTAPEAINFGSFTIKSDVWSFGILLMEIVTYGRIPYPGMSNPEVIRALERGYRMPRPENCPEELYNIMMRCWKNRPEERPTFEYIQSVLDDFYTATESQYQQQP
YIC counter: counter-screen: alters YIC FRET probe signal. Purified YIC probe, intramolecular FRET ratio YFP/CFP. hit rate 40% among 1,000. shares compounds with RanGTP-Imp inh. AID 435026. IC50, µM;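 active = fitted half-maximal inhibitory concentration no more than tenfold above the top dose tested; inconclusive = flat fit with 30 to 70% activity, or poor fit; inactive = half-maximal concentration beyond tenfold above the top dose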
Active calls of the source: *; ? = inconclusive; · = not tested or not shown. Only some compounds are listed: those with a hit (about 1.8% of all), similar ones and a draw of the others.

SMILES	Runt-SMMHC FRET	Runt-CBFb FRET	RanGTP-Imp inh	Hck-Nef inh	YIC counter
OCCNc1c2ccccc2nc2c(F)c(F)c(F)c(F)c12	·	47.3	20.0*	0.1	6.49*
COc1ccc(CCNC(=O)c2cc3c(=O)n4cccc(C)c4nc3n(CC3CCCO3)c2=N)cc1 (stereo unspecified)	·	·	-8.9	·	·
COCCNC(=O)C(C)OC(=O)c1cc2occc2n1C (stereo unspecified)	0.1	1.6	19.2*	-2.0	>50
CCc1nnc(NC(=O)c2c(C)nn(-c3ccccc3)c2Cl)s1	-1.1	-1.5	20.1*	-1.7	>50
Cc1ccc(NC(=O)COC(=O)Cc2ccsc2)c(C)c1	0.2	0.2	18.7*	18.8	>50
CC(=O)N(/N=C1\Sc2ccccc2C1=O)c1ccccc1C	-8.7	·	23.8*	0.0	39.9*
CCOC(=O)c1c(NC(=O)Cc2ccccc2)sc2c1CCN(CC)C2	·	·	54.9*	·	>50
O=C(Cc1ccccc1C(=O)O)Nc1cccc2ccccc12	·	·	21.1*	·	>50
O=C(c1ccc(F)cc1)c1cc2ccc(O)cc2oc1=O	·	·	37.2*	·	13.4*
CCOc1ccc(NC(=O)CN2C(=O)COc3ccc(Cl)cc32)cc1	1.1	2.8	17.6*	0.4	>50
Cn1c(=O)[nH]c(=O)c2c1nc(Br)n2CCSc1ncccn1	1.1	·	4.2	-1.5	·
COc1ccc(Br)cc1C(=O)NC(=S)Nc1ccc(Cl)c(C(=O)O)c1	-5.6	1.3	-1.4	19.1	·
Cn1c(=O)cc(OCCCC(=O)NCc2ccccn2)c2ccccc21	0.1	-6.1	22.5*	2.4	>50
O=C(Cc1n[nH]c(=O)c2ccccc12)NCc1ccc(Cl)cc1	-0.4	2.1	2.4	11.1	·
CCOC(=O)c1c(NC(=O)C2CCCCC2)sc2c1CCN(C(C)C)C2	·	·	40.4*	·	>50
Cc1cccc(/C=N/c2sc3c(c2C#N)CCN(Cc2ccccc2)C3)c1O	125.5*	30.7	36.4*	3.1	>50
Cc1c(NS(=O)(=O)c2cc(Br)cc3c2N(C(=O)C2CC2)CC3)c(=O)n(-c2ccccc2)n1C	-2.2	0.1	-0.1	17.8	·
N#C/C(=C/c1cn(CC(=O)O)c2ccccc12)C(=O)NCc1ccccc1	3.8	4.5	22.6*	23.1	>50
Cc1ccc(OCC(=O)NCCNC(=O)c2ccc(C)nc2)cc1	·	·	20.9*	·	>50
CN1CCN(CCCNC(=O)Cn2ncc3c4ccccc4n(C)c3c2=O)CC1	2.3	-0.3	?	6.9	·
CNS(=O)(=O)c1cc(OC)c(OC)cc1CC(=O)OC	1.7	0.0	20.8*	20.7	>50
Cc1c(CCC(=O)O)c(=O)oc2cc3occ(C(C)(C)C)c3cc12	-3.0	-1.8	-4.5	13.6	·
Cc1cc(C)c(C2=CC(c3ccccc3)n3ncnc3N2)cc1C (stereo unspecified)	·	·	18.0*	·	30.4*
Cc1oc2cc(O)ccc2c(=O)c1-c1nncn1-c1ccccc1	92.9*	32.2	37.3*	-4.9	14.1*
CCOC(=O)c1c(C2CCN(C(=O)OCC)CC2)nc2ccccn12	2.2	-0.1	-3.3	1.5	·
SMILES	Runt-SMMHC FRET	Runt-CBFb FRET	RanGTP-Imp inh	Hck-Nef inh	YIC counter
CCc1ccc(CNc2ccc3c(c2)ncn3C(C)(C)C)cc1	·	·	17.8*	·	>50
Cc1nc2nc(CCNS(=O)(=O)c3ccc(Cl)cc3)cn2nc1C	·	·	17.7*	·	32.2*
Cc1c(Cl)c(=O)oc2cc(OC(C)C)ccc12	1.2	-1.1	2.5	3.5	·
COc1ccc(CCNc2nc3ccccc3n3nnnc23)cc1OC	30.8	18.6	27.9*	-0.4	24.8*
O=C(CCl)NC1(C(F)(F)F)C(=O)Nc2c1c(=O)[nH]c(=O)n2-c1ccccc1 (stereo unspecified)	-0.4	-0.2	2.4	4.7	·
CC1=NC(Nc2nc(C)c3ccccc3n2)=NC(C)(C)C1	4.6	1.0	29.5*	-1.0	>50
COc1ccc(-n2c(N)c(C(=O)NCc3ccco3)c3nc4ccccc4nc32)c(OC)c1	95.3*	40.0	32.6*	35.5	19.4*
Cc1ccccc1-n1ncc(C(C)NC(=O)c2ccccc2)c1C (stereo unspecified)	1.4	-1.8	?	17.5	·
CN1CCc2c(sc3c2c(=O)n(-c2cccc(Cl)c2)c2nncn32)C1	·	·	10.4	-2.5	·
O=c1cc(N2CCN(Cc3ccccc3)CC2)[nH]c(=O)n1-c1ccc(Br)cc1	0.0	3.2	31.1*	1.3	>50
CC(=O)N1CCc2cc(S(=O)(=O)NC(C(=O)NC(C)c3ccccc3)C(C)C)ccc21 (stereo unspecified)	·	·	-0.1	·	·
N#C/C(=C\N1CCN(Cc2ccc3c(c2)OCO3)CC1)c1nc2ccccc2s1	3.0	0.4	20.0*	1.2	>50
COc1ccc(NC(=O)c2sc3nc(C)cc(C)c3c2N)c(OC)c1	·	·	1.4	·	·
O=C(C1CCN(S(=O)(=O)c2cccs2)CC1)N1CCCC(C(F)(F)F)C1 (stereo unspecified)	·	·	-1.0	·	·
N#Cc1c(N)n(-c2ccccc2N)c2nc3ccccc3nc12	7.4	9.2	3.0	24.5	·
NS(=O)(=O)c1cccc(NC(=O)CCSc2ccc(Cl)cc2)c1	-21.7	9.3	18.5*	7.5	>50
CCOCCCNC(=O)c1cc(-c2ccc(Br)s2)nc2ccccc12	·	·	19.3*	·	27.9*
NC(=O)c1c(NC(=O)c2ccccc2)sc2c1CCN(Cc1ccccc1)C2	·	·	8.2	·	·
Cc1[nH]c2nc3ccccc3n2c(=O)c1CCC(C)C	·	·	3.6	·	·
CC/C(=N\NC(=O)c1cc(C2CC2)[nH]n1)c1ccccc1	·	·	38.2*	·	>50
Cc1cccc2cc(C#N)c(SCC(=O)NCC3CCCO3)nc12 (stereo unspecified)	-0.7	-2.8	2.9	0.8	·
CCOC(=O)c1c(/N=C/c2cccc(C)c2O)sc2c1CCN(C)C2	13.0	36.8	12.0	-0.8	·
CCC(NC(=O)c1ccncc1)c1ccccc1 (stereo unspecified)	·	·	-1.7	·	·
CCOC(=O)c1c(S(=O)(=O)Nc2ccccc2OCC)c(C)n(C)c1C	·	·	-1.2	·	·
CCOC(=O)c1c(NC(=S)Nc2ccc(C)cc2)sc2c1CCC2	9.2	5.9	1.3	2.6	·
SMILES	Runt-SMMHC FRET	Runt-CBFb FRET	RanGTP-Imp inh	Hck-Nef inh	YIC counter
COc1ccc(CCNC(=O)c2ccc3c(=O)n(Cc4ccco4)c(=S)[nH]c3c2)cc1OC	-11.9	7.2	-1.3	3.0	·
Cc1ccc(S(=O)(=O)CC(=O)N(CCCN(C)C)c2nc3ccc(C)cc3s2)cc1	·	·	21.0*	·	>50
Cc1cccc(-c2nnc(NC(=O)c3ccc(N4C(=O)CCC4=O)cc3)s2)c1	-1.8	-2.2	17.0*	3.2	>50
Cc1cc(C(=O)Nc2c[nH]c(=O)[nH]c2=O)ccc1[N+](=O)[O-]	5.4	0.9	5.9	13.2	·
Cc1ccc(S(=O)(=O)n2nc(OC(=O)c3ccccc3C)cc2N)cc1	·	·	-2.8	·	·
CN1CCN(C(=O)c2cc3nc(-c4ccccc4)cc(C(F)(F)F)n3n2)CC1	1.7	-2.6	21.7*	-0.2	>50
CCN(CC)C(=O)Oc1ccc2c(c1)O/C(=C\c1ccco1)C2=O	·	·	18.2*	·	8.16*

Screening data (PubChem BioAssay)
